Data: ChEMBL document CHEMBL1157479, “Antimalarial activity of novel pyrrolizidinyl derivatives of 4-aminoquinoline” (Bioorg Med Chem Lett, 2008)
Activity calls are given as the source filed them. The calls are words filed in the database; no cut-off is given here.

Key:
Plasmodium berghei [1] = experiment: Antimalarial activity as survival time against Plasmodium berghei ANKA infected NMRI mice (Mus musculus) at 10 mg/kg/day subcutaneous dose over 4 days; type: functional
Method in brief: (§1)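 NMRI mice, in groups of three, were infected with GFP-transfected P. berghei ANKA. Treatment started 1 day post-infection, once daily for 4 consecutive days. Compounds were formulated in 70/30 Tween 80/ethanol and diluted 10× with water. Read-outs were % parasitemia reduction on day 4 post-infection and survival versus untreated controls (n = 5). Cure meant no parasites by microscopy at day 30.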

K562 = experiment: Cytotoxicity against human K562 cells by MTT assay; type: cell-based
Plasmodium berghei [2] = experiment: Antimalarial activity as reduced parasitaemia against Plasmodium berghei ANKA infected NMRI mice (Mus musculus) at 10 mg/kg/day peroral dose over 4 days; type: functional; design: scale not given: the % may be the effect or the level left; conditions: route oral; method in brief: as §1
Plasmodium berghei [3] = experiment: Antimalarial activity as reduced parasitaemia against Plasmodium berghei ANKA infected NMRI mice (Mus musculus) at 10 mg/kg/day subcutaneous dose over 4 days; type: functional; design: scale not given: the % may be the effect or the level left; method in brief: as §1
Plasmodium berghei [4] = experiment: Antimalarial activity as reduced parasitaemia against Plasmodium berghei ANKA infected NMRI mice (Mus musculus) at 100 mg/kg peroral dose after 3 days; type: functional; design: scale not given: the % may be the effect or the level left; conditions: route oral
Method in brief: (§2)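 GFP-transfected P. berghei ANKA-infected NMRI mice, in groups of three, got a single dose 1 day post-infection. Compounds were in 70/30 Tween 80/ethanol, diluted 10× with water. Read-outs were % parasitemia reduction on day 3 post-infection and survival time versus untreated controls (n = 5).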

Plasmodium berghei [5] = experiment: Antimalarial activity as reduced parasitaemia against Plasmodium berghei ANKA infected NMRI mice (Mus musculus) at 3 mg/kg/day subcutaneous dose over 4 days; type: functional; design: scale not given: the % may be the effect or the level left; method in brief: as §1
Plasmodium berghei [6] = experiment: Antimalarial activity a survival time in Plasmodium berghei ANKA infected NMRI mice (Mus musculus) at 30 mg/kg/day peroral dose over 4 days; type: functional; conditions: route oral; method in brief: as §1
Plasmodium berghei [7] = experiment: Antimalarial curative activity at day 30 against Plasmodium berghei ANKA infected NMRI mice (Mus musculus) at 30 mg/kg/day peroral dose over 4 days; type: functional, organism-based; method in brief: as §1
Plasmodium berghei [8] = experiment: Antimalarial activity as survival time in Plasmodium berghei ANKA infected NMRI mice (Mus musculus) at 30 mg/kg subcutaneous dose after 3 days; type: functional; method in brief: as §2
Plasmodium falciparum [9] = experiment: Antimalarial activity against chloroquine-sensitive Plasmodium falciparum D10 by LDH assay; type: functional, organism-based
Method in brief: (§3)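 Parasite growth inhibition in P. falciparum culture was read as parasite lactate dehydrogenase production. IC50 is the mean of 3–4 experiments, each run in triplicate.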

Plasmodium berghei [10] = experiment: Antimalarial activity as survival time against Plasmodium berghei ANKA infected NMRI mice (Mus musculus) at 10 mg/kg/day peroral dose over 4 days; type: functional; conditions: route oral; method in brief: as §1
Plasmodium falciparum [11] = experiment: Antimalarial activity against chloroquine-resistant Plasmodium falciparum W2 by LDH assay; type: functional, organism-based; method in brief: as §3
[12] = Cytotoxicity against mouse WEHI clone 13 cells by MTT assay; type: cell-based
Plasmodium falciparum [13] = experiment: Antimalarial activity against chloroquine-sensitive Plasmodium falciparum NF54 by [3H]hypoxanthine uptake; type: functional, organism-based
Method in brief: (§4)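 Growth inhibition of P. falciparum was measured by [3H]-hypoxanthine incorporation. IC50 is the mean of two experiments.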

[14] = Cytotoxicity against human HMEC1 cells by MTT assay; type: cell-based; conditions: HMEC-1
[15] = molecular target: T1, Histidine-rich protein PFHRP-II (Plasmodium falciparum) (UniProt P05227); experiment: Inhibition of beta-hematin formation as ratio to heme molar equivalent in Plasmodium falciparum; type: functional
T1 sequence (whole entry): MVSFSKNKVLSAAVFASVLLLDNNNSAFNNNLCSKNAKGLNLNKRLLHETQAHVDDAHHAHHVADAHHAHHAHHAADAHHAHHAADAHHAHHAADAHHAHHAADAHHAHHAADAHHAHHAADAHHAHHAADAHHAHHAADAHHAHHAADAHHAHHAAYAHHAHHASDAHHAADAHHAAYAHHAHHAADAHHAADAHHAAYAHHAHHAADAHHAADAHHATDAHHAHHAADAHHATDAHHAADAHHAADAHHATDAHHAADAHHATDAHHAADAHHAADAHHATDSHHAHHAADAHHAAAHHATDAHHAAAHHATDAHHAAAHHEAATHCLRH

Plasmodium berghei [16] = experiment: Antimalarial activity as survival time in Plasmodium berghei ANKA infected NMRI mice (Mus musculus) at 100 mg/kg peroral dose after 3 days; type: functional; conditions: route oral; method in brief: as §2
Plasmodium berghei [17] = experiment: Antimalarial activity as reduced parasitaemia against Plasmodium berghei ANKA infected NMRI mice (Mus musculus) at 30 mg/kg subcutaneous dose after 3 days; type: functional; design: scale not given: the % may be the effect or the level left; method in brief: as §2
Plasmodium berghei [18] = experiment: Antimalarial activity as reduced parasitaemia against Plasmodium berghei ANKA infected NMRI mice (Mus musculus) at 30 mg/kg/day peroral dose over 4 days; type: functional; design: scale not given: the % may be the effect or the level left; conditions: route oral; method in brief: as §1
Plasmodium berghei [19] = experiment: Antimalarial activity as survival time against Plasmodium berghei ANKA infected NMRI mice (Mus musculus) at 3 mg/kg/day subcutaneous dose over 4 days; type: functional; method in brief: as §1
Plasmodium falciparum [20] = experiment: Antimalarial activity against chloroquine-resistant Plasmodium falciparum K1 by [3H]hypoxanthine uptake; type: functional, organism-based; method in brief: as §4
Liver microsomes = experiment: Metabolic stability in human liver microsomes assessed as clearance; type: ADME, Microsome
Method in brief: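 Human liver microsomes were used at a final 0.5 mg/ml in potassium phosphate buffer pH 7.4, with compound in DMSO, pre-incubated 10 min at 37 °C. The reaction was started with NADP, G6P, G6P-DH, MgCl2 3 mM and UDPGA 1 mM. Samples were taken at 0 and 30 min, quenched in acetonitrile and analysed by LC–MS/MS. A no-cofactor control and a 7-ethoxycoumarin standard were included.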

Mus musculus [21] = experiment: Toxicity in CD1 mouse assessed as body weight variation at 150 mg/kg, ip after 13 days; type: organism-based; design: dose 150 mg/kg, route intraperitoneal; conditions: in vivo, 312 h
Method in brief: (§5)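 Intraperitoneal dosing was given to groups of 4 mice alongside an untreated control group. Surviving mice were counted and signs noted. Mean body weight was recorded initially and after 5 and 13 days, expressed as % variation.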

Mus musculus [22] = experiment: Toxicity in CD1 mouse assessed as body weight variation at 100 mg/kg, ip after 13 days; type: organism-based; design: dose 100 mg/kg, route intraperitoneal; conditions: in vivo, 312 h; method in brief: as §5
Mus musculus [23] = experiment: Toxicity in CD1 mouse assessed as survival at 50 mg/kg, ip; type: organism-based; design: dose 50 mg/kg, route intraperitoneal; conditions: in vivo; method in brief: as §5
Mus musculus [24] = experiment: Toxicity in CD1 mouse assessed as survival at 100 mg/kg, ip; type: organism-based; design: dose 100 mg/kg, route intraperitoneal; conditions: in vivo; method in brief: as §5
Mus musculus [25] = experiment: Toxicity in CD1 mouse assessed as body weight variation at 100 mg/kg, ip after 5 days; type: organism-based; design: dose 100 mg/kg, route intraperitoneal; conditions: in vivo, 120 h; method in brief: as §5
Mus musculus [26] = experiment: Toxicity in CD1 mouse assessed as body weight variation at 150 mg/kg, ip after 5 days; type: organism-based; design: dose 150 mg/kg, route intraperitoneal; conditions: in vivo, 120 h; method in brief: as §5
Mus musculus [27] = experiment: Toxicity in CD1 mouse assessed as body weight variation at 50 mg/kg, ip after 5 days; type: organism-based; design: dose 50 mg/kg, route intraperitoneal; conditions: in vivo, 120 h; method in brief: as §5
Mus musculus [28] = experiment: Toxicity in CD1 mouse assessed as body weight variation at 50 mg/kg, ip after 13 days; type: organism-based; design: dose 50 mg/kg, route intraperitoneal; conditions: in vivo, 312 h; method in brief: as §5

Row | SMILES | Activity (Plasmodium berghei [1]) | IC50 (K562) | Activity (Plasmodium berghei [2]) | Activity (Plasmodium berghei [3]) | Activity (Plasmodium berghei [4]) | Activity (Plasmodium berghei [5]) | Activity (Plasmodium berghei [6]) | Activity (Plasmodium berghei [7]) | Activity (Plasmodium berghei [8]) | IC50 (Plasmodium falciparum [9]) | Activity (Plasmodium berghei [10]) | IC50 (Plasmodium falciparum [11]) | IC50 [12] | IC50 (Plasmodium falciparum [13]) | IC50 [14] | Activity [15] | Activity (Plasmodium berghei [16]) | Activity (Plasmodium berghei [17]) | Activity (Plasmodium berghei [18]) | Activity (Plasmodium berghei [19]) | also measured
1 | Clc1ccc2c(NCCC34CCCN3CCC4)ccnc2c1 | 15.3 days | 17600 nM | >99.9% | >99.9% | 98% | 94% | 30 days | Active | 8.7 days | 5.5 nM | 14.7 days | 54.7 nM | 61400 nM | 6.33 nM | > 60000 nM | 1.66 | 12.3 days | 99.1% | >99.9% | 9.3 days | IC50 (Plasmodium falciparum [20]): 19.6 nM
2 | CCOc1ccc2ccc(=O)oc2c1 [ETHOXYCOUMARIN] | – | – | – | – | – | – | – | – | – | – | – | – | – | – | – | – | – | – | – | – | CL (Liver microsomes): 7 mL/min/g
3 | Clc1ccc2c(NCC34CCCN3CCC4)ccnc2c1 | 29.3 days | 18100 nM | >99.9% | >99.9% | 99.5% | 96% | 25 days | – | 10.3 days | 30.6 nM | 25.7 days | 28.9 nM | 24700 nM | 10.9 nM | > 60000 nM | 1.06 | 13.7 days | 99.7% | >99.9% | 7.3 days | Activity (Mus musculus [21]): 22.9%; Activity (Mus musculus [22]): 22.2%; Activity (Mus musculus [23]): Non-toxic; Activity (Mus musculus [24]): Non-toxic; Activity (Mus musculus [25]): 10.1%; Activity (Mus musculus [26]): 12.9%; Activity (Mus musculus [27]): 8.3%; Activity (Mus musculus [28]): 20.8%; CL (Liver microsomes): 1.5 mL/min/g; IC50 (Plasmodium falciparum [20]): 10.6 nM
4 | CCN(CC)CCCC(C)Nc1ccnc2cc(Cl)ccc12.O=P(O)(O)O.O=P(O)(O)O (stereo not drawn) [CHLOROQUINE PHOSPHATE] | 15.7 days | 31800 nM | 99.9% | >99.9% | 99.2% | 99.8% | 30 days | Active | 9.7 days | – | 22.3 days | – | > 40000 nM | – | > 40000 nM | 1.69 | 14.7 days | 99.2% | >99.9% | 9.3 days | –
